Results from BindingDB's records for doi:10.1021/jm9504767 (Freie Universität Berlin, 1996).

The molecules below were run against Histamine H3 receptor (Rattus norvegicus, UniProt Q9QYN8) (assay: In vitro antagonistic activity tested against Histamine H3 receptor on synaptosomes from rat cerebral cortex).
How it was run: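 Preloaded 30 min with L-[3H]histidine (0.4 µM) at 37 °C in modified Krebs-Ringer. Washed, resuspended in 2 mM K+ medium, then depolarized 2 min with 2 or 30 mM K+ (final). […] Stopped by rapid centrifugation; liquid scintillation. Ki by Cheng-Prusoff; mean ± SEM, ≥3 determinations.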

Sequence of Histamine H3 receptor (Q9QYN8 whole entry): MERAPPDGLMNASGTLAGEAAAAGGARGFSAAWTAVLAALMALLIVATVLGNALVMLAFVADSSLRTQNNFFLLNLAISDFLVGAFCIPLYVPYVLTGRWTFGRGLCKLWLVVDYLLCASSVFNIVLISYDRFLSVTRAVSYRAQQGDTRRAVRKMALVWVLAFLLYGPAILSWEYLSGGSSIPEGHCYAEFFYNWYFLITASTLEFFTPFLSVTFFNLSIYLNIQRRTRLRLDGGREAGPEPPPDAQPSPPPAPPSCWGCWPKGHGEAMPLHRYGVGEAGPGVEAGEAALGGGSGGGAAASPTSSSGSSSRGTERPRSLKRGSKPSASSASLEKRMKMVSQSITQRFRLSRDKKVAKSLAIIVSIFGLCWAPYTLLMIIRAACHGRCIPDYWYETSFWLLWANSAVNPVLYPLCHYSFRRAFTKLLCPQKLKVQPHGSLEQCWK

SMILES | Ki [µM]
COc1ccc(CCC(=O)OCCCc2cnc[nH]2)cc1I [3-(3-Iodo-4-methoxy-phenyl)-propionic acid 3-(1H-imidazol-4-yl)-propyl ester] | 0.251
O=C(CCc1ccc(I)cc1)OCCCc1cnc[nH]1 [3-(4-Iodo-phenyl)-propionic acid 3-(1H-imidazol-4-yl)-propyl ester] | 0.05
Nc1c(I)cc(C(=O)OCCCc2cnc[nH]2)cc1I [4-Amino-3,5-diiodo-benzoic acid 3-(1H-imidazol-4-yl)-propyl ester] | 0.158
Brc1ccc(COCCCc2cnc[nH]2)cc1 [4-[3-(4-Bromo-benzyloxy)-propyl]-1H-imidazole] | 0.0126
Ic1ccc(CCCOCCCc2cnc[nH]2)cc1 [4-{3-[3-(4-Iodo-phenyl)-propoxy]-propyl}-1H-imidazole] | 0.0316

Continued, values first:

Ki [µM] | SMILES
0.0316 | Cc1ccc(C(=O)OCCCc2cnc[nH]2)cc1I [3-Iodo-4-methyl-benzoic acid 3-(1H-imidazol-4-yl)-propyl ester]
0.00631 | Ic1cccc(COCCCc2cnc[nH]2)c1 [4-[3-(3-Iodo-benzyloxy)-propyl]-1H-imidazole]
0.016 | Ic1cccc(OCCCc2cnc[nH]2)c1 [4-[3-(3-Iodo-phenoxy)-propyl]-1H-imidazole]
0.0199 | Ic1ccc(OCCCc2cnc[nH]2)cc1 [4-[3-(4-Iodo-phenoxy)-propyl]-1H-imidazole]
